Screening results (PubChem BioAssay)
The list is not random: actives were taken first. Their share in the collection is about 2.9%.
MEKK2mut PB1 HTS = MEK5 binding signal on mutant MEKK2 PB1, primary screen, biochemical, multiplex bead flow cytometry, Alexa488-MEK5 | Alexa488-MEK5 binding to MEKK2 mutant | percent response, % at 10 µM | 290,000 compounds, 0.35% hits; in the data active = percent response above about 24%, passing the limit was not always enough
Beta2AR agonist = beta2AR agonists driving receptor internalization, primary screen, cell-based, FAP fluorogen, flow cytometry; Beta-2 adrenergic receptor (Homo sapiens), P07550; Am2.2-beta2AR cells; response, % (no concentration beside the values); 340,000 compounds, 0.43% hits; AID 504454, 2011;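 active = response above a set limit, near 3 SD of response in nonfluorescent compounds, cut at about 42% in these data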
MEKK3 PB1 HTS = modulators of MEKK3-MEK5 PB1 binding, primary screen, biochemical, wildtype MEKK3, multiplex bead flow cytometry, Alexa488-MEK5 | Mitogen-activated protein kinase kinase kinase 3 (Homo sapiens), Q99759 | bead-based flow cytometry, Alexa488-MEK5 binding to MEKK3; actives lie on both sides; 0 = blocked by unlabeled MEK5, 100 = vehicle | binding response (% of control), % at 10 µM | 290,000 compounds, 1.4% hits | AID 1529, 2009;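 active = binding response more than 3 SD above or below the average of its plate-row segment, actives on both sides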;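 also: Alexa488 bead fluorescence after subtracting the streptavidin-only scavenger bead signal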
MEKK2 WT-MEK5 = modulators of MEK5 binding to wildtype MEKK2, primary screen, biochemical, multiplex bead flow cytometry, Alexa488-MEK5. Mitogen-activated protein kinase kinase kinase 2 (Homo sapiens), Q9Y2U5. Alexa488-MEK5 binding to MEKK2 WT; actives lie on both sides. binding response (% of control), % at 10 µM. 290,000 compounds, 1.1% hits; in the data active = binding response below about 67% or above about 130%
ATG4B inh = ATG4B protease inhibitors, primary screen, biochemical, fluorescence, uHTS. Cysteine protease ATG4B (Homo sapiens), Q9Y4P1. ATG4B cleavage of LC3-PLA2, NBD-HPC fluorescence, 1 h. inhibition, % at 8.33 µM. 340,000 compounds, 0.51% hits. AID 504462, 2011; in the data active = inhibition above about 40%
Target sequence (Q9Y4P1 whole entry, looked up): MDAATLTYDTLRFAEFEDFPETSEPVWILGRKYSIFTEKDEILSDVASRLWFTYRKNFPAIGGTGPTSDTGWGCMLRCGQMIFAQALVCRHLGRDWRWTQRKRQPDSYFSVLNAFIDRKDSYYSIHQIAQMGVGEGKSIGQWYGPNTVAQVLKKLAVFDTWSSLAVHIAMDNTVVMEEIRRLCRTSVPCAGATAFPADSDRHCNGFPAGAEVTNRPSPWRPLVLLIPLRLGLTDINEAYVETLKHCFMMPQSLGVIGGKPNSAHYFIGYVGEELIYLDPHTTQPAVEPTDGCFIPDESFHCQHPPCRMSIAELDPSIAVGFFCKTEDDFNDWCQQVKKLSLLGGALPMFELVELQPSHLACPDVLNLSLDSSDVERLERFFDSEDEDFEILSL
Dynein cargo inh = inhibitors of GR-EGFP nuclear translocation, primary screen, dynein cargo transport inhibitor project, imaging, high-content, 3617.4 mouse cells; test concentration mostly 20 µM; stimulated with dexamethasone, 1 µM; hits give low values; z-score, hits read low; 220,000 compounds, 0.47% hits; AID 1381, 2008;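 active = plate z-score of nuclear minus cytoplasmic receptor signal below a set negative limit, without overly bright fluorescence or cell loss, cut at about -3.5 in these data, passing the limit was not always enough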;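 also: z-score of nuclear minus cytoplasmic ring GR-EGFP intensity difference per well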
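Schedule: 48 h induction, then 1 h compound, then 30 min agonist, 37 °C. Buffer or medium: tetracycline-free induction medium containing charcoal-stripped FBS. Reagent: 1.0 µM final dexamethasone stimulus. Evaluation: nuclear versus cytoplasmic GR-EGFP signal, averaged per well. Signal: high-content fluorescence imaging after fixation.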
ATG4B confirm = ATG4B protease inhibitors, retest, confirmation, biochemical, fluorescence, single concentration; shares compounds with ATG4B inh; ATG4B protease fluorescent substrate cleavage assay; inhibition, % at 8.33 µM; 320 compounds, 92% hits; AID 504757, 2011; in the data active = inhibition above about 39%
PLA2 counter = PLA2 enzyme inhibition, counter-screen for ATG4B inhibitor project, biochemical, single concentration, uHTS hits | shares compounds with ATG4B inh | inhibition, % at 8.33 µM | purified PLA2, NBD-C6-HPC fluorescence, 45 min | 1,600 compounds, 66% hits | AID 588402, 2011; in the data active = inhibition above about 50%
Starred values were filed as active, the others as inactive; . = no result given.

SMILES	MEKK2mut PB1 HTS	Beta2AR agonist	MEKK3 PB1 HTS	MEKK2 WT-MEK5	ATG4B inh	Dynein cargo inh	PLA2 counter	others
Cc1cccc(N2C(=O)CN(Cc3cccs3)C2=S)c1	-9	-5	103	96	52*	0.77	74*
O=C(NC1CCCN(Cc2ccc(Cl)cc2)C1)c1c(F)ccc(F)c1F (stereo not drawn)	4	1	98	108	4	.	.
O=C(Nc1cc2c3c(c1)CC(=O)N3CCC2)c1ccco1	.	-13	.	.	-11	.	.
Cc1nc(NC(=O)c2ccccc2)sc1C1(C)CC(c2ccccc2F)=NO1 (stereo not drawn)	5	3	96	94	45*	1.4	64*
O=C(OCC(=O)N1CCOCC1)c1cccc(S(=O)(=O)Nc2ccc(F)cc2)c1	.	-1	.	.	-5	.	.
CN1C(=O)CSc2ccc(NC(=O)NCc3ccc(F)cc3)cc21	-4	-13	99	92	64*	1.2	79*
Fc1ccccc1Nc1nc2ccccc2o1	5	5	101	104	4	.	.
CCOc1cc2c3c(c1)C1(Nc4ccccc4S1)C(=O)N3C(C)(C)CC2C (stereo not drawn)	-7	0	95	84	43*	-1.2	28
Cc1cccc(C)c1NC(=O)CN1C(=O)S/C(=C\c2cccn2-c2cccc(C(=O)O)c2)C1=O	-1	3	99	100	47*	-0.26	49
CCOC(=O)CS(=O)(=O)c1ccccc1	2	3	97	96	-6	-1.7	.
CC(C)CNC(=O)COC(=O)c1cc(Cl)cc(Cl)c1N	0	2	98	98	-15	1.4	.
Cc1ccsc1CN1CC(=O)N(c2c(C)cccc2C)C1=S	-12	-10	91	80	85*	-0.65	93*
CC(C)c1ccccc1NC(=O)COC(=O)c1c2c(nc3ccccc13)CCN(Cc1ccccc1)C2	-1	12	99	111	46*	-0.3	58*
COc1ccc(NC(=S)NNS(=O)(=O)c2ccc3ccccc3c2)c(OC)c1	-1	6	102	99	-17	0.11	.
O=C(NNC(=S)Nc1cccc(C(F)(F)F)c1)c1cccc(Cl)c1	-1	12	100	99	31	-0.25	.
C(=C\c1ccccc1)/CSc1nnc(-c2ccccc2)n1Cc1ccco1	-1	16	101	96	67*	0.3	66*
O=C(NC1CCC(O)CC1)C1CCN(S(=O)(=O)c2c(Cl)cccc2Cl)CC1 (stereo not drawn)	.	-3	.	.	-6	.	.
CCc1nn(CCCC(=O)NCc2ccccc2Br)c(=O)c2cc3occc3n12	4	-4	104	108	51*	.	43	ATG4B confirm=66*
Cc1cc(S(=O)(=O)N2CCN(c3ccccc3C)CC2)ccc1F	7	8	104	103	45*	2.9	52*
COc1ccc(N(C(C)C(=O)Nc2cccnc2)S(C)(=O)=O)cc1 (stereo not drawn)	-12	-14	98	86	-6	0.29	.
CCCCCCCCCCCCN1[C@@H](CC(=O)O)c2cc(C(F)(F)F)ccc2S1(=O)=O	4	4	107	111	59*	.	72*
